Data set [1] in a line: L-cystine crystallization inhibition assay. Conditions: for EC50 relative to parent LH708: metabolites of LH708. The procedure, abridged: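 Supersaturated L-cystine solution was held with test compound over a concentration range for 72 h at 20 °C, then centrifuged at 14,000 rpm for 10 min at room temperature. Supernatant was diluted 10-fold in water and run in triplicate: potassium cyanide in PBS pH 7.4, 25 min shaking, then sodium nitroprusside, with absorbance read at 530 nm. Cystine was read off a standard curve; EC50 came from nonlinear regression.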

The nature of data set [2]: Crystal growth inhibition by in situ atomic force microscopy. The following applies: in situ AFM on {0001} growth hillocks. The procedure, abridged:
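Real-time in situ AFM in a fluid cell on hexagonal L-cystine crystals grown from aqueous supersaturated solution (pH 6.3), filtered and air-dried. Surface regenerated for 20 min by flowing supersaturated 2 mM cystine at 20 mL/h. Velocities of {1010} steps on the {0001} basal plane were measured without inhibitor (Vo), then with test compound at 15, 30 and 45 µM under identical conditions.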

Data set [3] can be described thus: In vivo metabolism and pharmacokinetics of LH708. On the set-up: species or system Slc3a1 KO male mice.
Data set [4] deals with Slc3a1-knockout mouse model of cystinuria. The following applies: after oral gavage; cited from earlier work.
For data set [5] the following is noted: cited from earlier work.

Counter-ions that a name gives are not always drawn.

The source of these data is PMC11529803 (Medicinal chemistry research : an international journal for …, 2024).

With `Cl.Cl.Cl.Cl.N[C@@H](CSSC[C@H](N)C(=O)N1CCCC12CCNCC2)C(=O)N1CCCC12CCNCC2` [Compound 3j, L-Cystine bis(1,8-diazaspiro[4.5]decan-1-yl) tetrahydrochloride], the “reduction in L-cystine crystallization inhibition” value in data set [1] (relative to structure isomer 3i) is reported as roughly 5 fold.

`N[C@@H](CSSC[C@H](N)C(=O)N1CCNCC1)C(=O)N1CCNCC1` [Compound 3a, L-Cystine bis(piperazide) tetrahydrochloride]: the “EC50 relative to parent LH708” value in data set [1] is listed as no more than 2 fold. Moreover, the “L-cystine crystal growth inhibition (step roughening and decrease of {1010} step velocity)” value in data set [2] was “less effective than the other two compounds”.

As to `CN1CCN(C(=O)[C@@H](N)CSSC[C@H](N)C(=O)N2CCN(C)CC2)CC1` [Compound 2, L-cystine bis(N′-methylpiperazide)], in data set [3] (after LH708 single dose 150 μmol/kg), the plasma half-life is listed as ~ 10 min. Besides, in data set [3] (single iv or oral dose of LH708, plasma and urine), the main metabolic pathway result is on record as “disulfide exchange”. Also, the “prevention of L-cystine stone formation” value in data set [4] is recorded as “active”. Also, the “chemical and metabolic stability compared with L-CDME (1)” value in data set [5] is “chemically and metabolically more stable”.

Take `Cl.Cl.N[C@@H](CSSC[C@H](N)C(=O)NCCN1CCCC1=O)C(=O)NCCN1CCCC1=O` [Compound 4e, L-Cystine bis(N′-pyrrolidin-2-one ethyleneamide) dihydrochloride]: in data set [1], the “L-cystine crystallization inhibition activity (in words)” value is listed as “lost almost all of its crystallization inhibition activity”.

As for `Cl.Cl.Cl.Cl.N[C@@H](CSSC[C@H](N)C(=O)N1CCN(c2ccccc2)CC1)C(=O)N1CCN(c2ccccc2)CC1` [Compound 3e, L-Cystine bis(N′-phenylpiperazide) tetrahydrochloride], the “decrease in L-cystine crystallization inhibition activity” value in data set [1] (relative to LH708 (N4-methyl)) was greater than 10 fold.

With `CN1CCN(C(=O)[C@@H](N)CSSC[C@H](N)C(=O)O)CC1.Cl.Cl.Cl` [Compound 25, S-(((R)-2-Amino-3-(4-methylpiperazin-1-yl)-3-oxopropyl)thio)-L-cysteine trihydrochloride], the “EC50 relative to parent LH708” value in data set [1] is given as no more than 2 fold.
